# Measurements reported in ChEMBL document CHEMBL1122430, “Nucleosides. 123. Synthesis of antiviral nucleosides: 5-substituted 1-(2-deoxy-2-halogeno-beta-D-arabinofuranosyl)cytosines and -uracils. Some structure-activity relationships” (1983).
# Legend:
# Type in all cases: functional
# [1] = tested on: Human alphaherpesvirus 2; test: Antiherpetic activity against HSV-2; conditions: read-out: ED50 (the source's name)
# Procedure, shortened: (§1)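 Plaque-reduction assay on Vero cell monolayers infected with HSV-1 or HSV-2 (strain G). ED50 is the dose that cuts plaque number by 50%.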
# [2] = tested on: Lymphocytic cell line; test: Inhibition of growth of normal human lymphocytic cells; conditions: read-out: ID50 (the source's name)
# [3] = tested on: Human alphaherpesvirus 1; test: Antiherpetic activity against HSV-1; conditions: read-out: ED50 (the source's name); procedure, shortened: as §1
# [4] = Homo sapiens, Lymphocytic cell line
SMILES,EC50 ([1]; Human alphaherpesvirus 2),"IC50 [2, 4]",EC50 ([3]; Human alphaherpesvirus 1),EC50 [1],IC50 [2],EC50 [3]
Nc1nc(=O)n([C@H]2O[C@@H](CO)[C@H](O)[C@H]2F)cc1Br,20 nM,5000 nM,190 nM,–,–,–
Cc1cn([C@@H]2O[C@H](CO)[C@@H](O)[C@@H]2Br)c(=O)nc1N,26200 nM,34000 nM,> 100000 nM,–,–,–
Cc1cn([C@@H]2O[C@H](CO)[C@@H](O)[C@@H]2F)c(=O)nc1N,800 nM,800 nM,640 nM,–,–,–
Nc1ccn([C@@H]2O[C@H](CO)[C@@H](O)[C@@H]2Br)c(=O)n1,4400 nM,200 nM,3200 nM,–,–,–
O=c1[nH]c(=O)n([C@H]2O[C@@H](CO)[C@H](O)[C@H]2F)cc1Br,70 nM,900 nM,110 nM,–,–,–
Nc1ccn([C@@H]2O[C@H](CO)[C@@H](O)[C@@H]2F)c(=O)n1,300 nM,600 nM,120 nM,–,–,–
Nc1ccn([C@@H]2O[C@H](CO)[C@@H](O)[C@@H]2Cl)c(=O)n1,3800 nM,6 nM,110 nM,–,–,–
O=c1ccn([C@@H]2O[C@H](CO)[C@@H](O)[C@H]2F)c(=O)[nH]1,6000 nM,> 100000 nM,800 nM,–,–,–
Cc1cn([C@@H]2O[C@H](CO)[C@@H](O)[C@@H]2Cl)c(=O)[nH]c1=O,> 100000 nM,> 100000 nM,> 100000 nM,–,–,–
Cc1cn([C@@H]2O[C@H](CO)[C@@H](O)[C@@H]2F)c(=O)[nH]c1=O [5-METHYL-2'-FLUOROARAURACIL],13 nM,1000 nM,13 nM,–,–,–
Cc1cn([C@@H]2O[C@H](CO)[C@@H](O)[C@@H]2Br)c(=O)[nH]c1=O,> 100000 nM,8000 nM,> 100000 nM,–,–,–
Nc1nc(=O)n([C@@H]2O[C@H](CO)[C@@H](O)[C@@H]2Br)cc1Br,> 100000 nM,4500 nM,> 100000 nM,–,–,–
O=c1[nH]c(=O)n([C@@H]2O[C@H](CO)[C@@H](O)[C@H]2F)cc1I,55 nM,3300 nM,25 nM,–,–,–
Nc1nc(=O)n([C@@H]2O[C@H](CO)[C@@H](O)[C@H]2F)cc1I (stereo in doubt; 9),–,–,–,27400 nM,1900 nM,17900 nM
Nc1nc(=O)n([C@@H]2O[C@H](CO)[C@@H](O)[C@@H]2Br)cc1I,2200 nM,200 nM,9500 nM,–,–,–
Nc1nc(=O)n([C@@H]2O[C@H](CO)[C@@H](O)[C@@H]2Cl)cc1Br,> 100000 nM,> 100000 nM,> 100000 nM,–,–,–
Nc1nc(=O)n([C@@H]2O[C@H](CO)[C@@H](O)[C@H]2F)cc1I (stereo in doubt; 3A),–,–,–,10 nM,8600 nM,10 nM
Cc1cn([C@@H]2O[C@H](CO)[C@@H](O)[C@@H]2Cl)c(=O)nc1N,220 nM,20000 nM,> 100000 nM,–,–,–
Nc1nc(=O)n([C@@H]2O[C@H](CO)[C@@H](O)[C@@H]2Cl)cc1I,90 nM,3500 nM,3400 nM,–,–,–
